Measured values from different studies.
Lines come from different studies, so protocols differ. pIC50: −log10 of the molar value.
P2RX7: P2X purinoceptor 7 (P2RX7, Homo sapiens, UniProt Q99572)
gag-pol integrase: Gag-Pol polyprotein, integrase (gag-pol, Human immunodeficiency virus 1, UniProt P12497)
Ptgs2: Prostaglandin G/H synthase 2 (Ptgs2, Mus musculus, UniProt Q05769)
KCNA5: Potassium voltage-gated channel subfamily A member 5 (KCNA5, Homo sapiens, UniProt P22460)
MET: Hepatocyte growth factor receptor (MET, Homo sapiens, UniProt P08581)
IDE: Insulin-degrading enzyme (IDE, Homo sapiens, UniProt P14735)
TGFBR1: TGF-beta receptor type-1 (TGFBR1, Homo sapiens, UniProt P36897)

| Structure (SMILES) | target | assay | pIC50 |
| --- | --- | --- | --- |
| Sc1nnc(-c2ccccn2)o1 | P2RX7 | calcium signal, antagonist | 4.93 |
| CNCCCC(c1ccccc1)(c1ccccc1)c1ccccc1 | Kinesin-like protein KIF11 (KIF11, Homo sapiens, UniProt P52732) | ATPase activity, inhibitor | 6.41 |
| CCCCCCCCCCC[C@@H](C[C@@H]1OC(=O)[C@H]1CCCCCC)OC(=O)[C@H](CC(C)C)NC=O | Lysosomal acid lipase/cholesteryl ester hydrolase (LIPA, Homo sapiens, UniProt P38571) | enzyme activity, inhibitor | 6.77 |
| O=C(O)[C@H](Cc1ccc2ccccc2c1)NC(=O)C1(c2ccc(F)cc2)CCN(S(=O)(=O)c2ccccc2)CC1 | gag-pol integrase | enzyme activity, inhibitor, TR-FRET | 3.82 |
| O=C(Nc1ccccc1)c1cc([N+](=O)[O-])ccc1Cl | Peroxisome proliferator-activated receptor alpha (PPARA, Homo sapiens, UniProt Q07869) | ligand displacement, TR-FRET | 7.59 |
| COc1ccc2c(Oc3ccc4c(C(=O)Nc5ccccc5N)cccc4c3)ccnc2c1 | Tyrosine-protein kinase JAK3 (JAK3, Homo sapiens, UniProt P52333) | enzyme activity, inhibitor | < 6.30 |
| CC(C(=O)O)c1cccc(C(=O)c2ccccc2)c1 (stereo not shown) | Ptgs2 | enzyme activity, inhibitor | 6.14 |
| O=C(Nc1ccccc1OS(=O)(=O)c1ccc(F)cc1)c1ccc2ncccc2c1 | P2RX7 | calcium signal, antagonist | 6.20 |
| Cc1ccc(-n2nc(C(C)(C)C)cc2NC(=O)Nc2ccc(OCCN3CCOCC3)c3ccccc23)cc1 | KCNA5 | ion current, inhibitor | 5.96 |
| Cc1cc(Oc2ccc(NC(=O)c3sc(-c4ccccc4)nc3C)cc2)c2nncn2n1 | MET | enzyme activity, inhibitor, mobility shift | 6.06 |
| CN(C)C(=O)[C@H](Cc1c[nH]cn1)NC(=O)CN(CC(=O)O)Cc1ccccc1 | IDE | enzyme activity, inhibitor, fluorescence | 5.16 |
| Cc1cc(Oc2ccc(NC(=O)c3cc(-c4cccs4)no3)cc2)c2nncn2n1 | MET | enzyme activity, inhibitor, mobility shift | 6.06 |
| COC(=O)[C@H](Cc1c[nH]cn1)NC(=O)CN(CC(=O)O)Cc1ccc(F)cc1 | IDE | enzyme activity, inhibitor, fluorescence | 5.60 |
| COC(=O)c1ccc(NC(=O)NC2=CC(=O)CC(C)(C)C2)cc1 | crk3 (Leishmania mexicana, UniProt O15851) | enzyme activity, inhibitor, radiometric | 5.48 |
| CC(C)C[C@H](NC(=O)[C@H](Cc1ccccc1)NC(=O)[C@H](Cc1ccc(O)cc1)NC(=O)CNC(=O)[C@H](CCCNC(=N)N)NC(=O)[C@H](CO)NC(=O)[C@H](CCC(N)=O)NC(=O)[C@H](CO)NC(=O)[C@H](C)NC(=O)[C@H](Cc1ccccc1)NC(=O)[C@@H]1CCCN1C(=O)[C@H](CO)NC(=O)[C@H](CCC(N)=O)NC(=O)[C@H](Cc1ccccc1)NC(=O)[C@H](CCC(=O)O)NC(=O)[C@H](CCC(=O)O)NC(=O)[C@H](CC(=O)O)NC(=O)[C@@H](NC(=O)[C@H](CCCNC(=N)N)NC(=O)[C@@H](N)Cc1ccccc1)C(C)C)C(=O)N[C@@H](Cc1ccccc1)C(=O)N[C@@H](CCCNC(=N)N)C(=O)N1CCC[C@H]1C(=O)N[C@@H](CCCNC(=N)N)C(=O)N[C@@H](CC(N)=O)C(N)=O | Neuromedin-U receptor 2 (NMUR2, Homo sapiens, UniProt Q9GZQ4) | ligand displacement, radioligand | 9.66 |
| C[C@H]1C[C@@H](N2C(=N)N[C@](C)(c3cccc(Nc4ccc(C5CC5)nc4)c3Cl)CC2=O)CCO1 | KCNA5 | ion current, inhibitor, patch clamp | 5.34 |
| CC[C@H](C)[C@H](NC(C)=O)C(=O)N[C@@H](CCC(=O)O)C(=O)N[C@H](C(=O)N[C@H](C=O)CC(=O)O)[C@@H](C)O | Caspase-9 (CASP9, Homo sapiens, UniProt P55211) | enzyme activity, inhibitor | 7.66 |

| Structure (SMILES) | target | assay | pIC50 |
| --- | --- | --- | --- |
| Cc1cc(Oc2ccc(NC(=O)c3sc(-c4ccccc4)nc3C)cc2F)c2nncn2n1 | MET | enzyme activity, inhibitor, mobility shift | 6.20 |
| Cc1ccc(C(=O)Nc2ccc(Oc3cc4cnn(C)c4cc3-c3cn[nH]c3)c(F)c2)c(=O)n1-c1ccc(F)cc1 | Macrophage colony-stimulating factor 1 receptor (CSF1R, Homo sapiens, UniProt P07333) | enzyme activity, inhibitor, radiometric | 7.49 |
| CC(C)(C)OC(=O)[C@H](Cc1c[nH]cn1)NC(=O)CN(CC(=O)O)Cc1ccccc1 | IDE | enzyme activity, inhibitor, fluorescence | 6.10 |
| Cc1cnc(-c2ccc(-c3ccc(NC(=O)Nc4c(F)cc(F)cc4F)cc3F)c3c2C(=O)NC3)[nH]1 | Serine/threonine-protein kinase 4 (STK4, Homo sapiens, UniProt Q13043) | enzyme activity, inhibitor | 8.68 |
| CN1CCN(c2ccc(Nc3ncc4cc(C#N)c(=O)n(C5CCCC5)c4n3)cc2)CC1 | TGFBR1 | enzyme activity, inhibitor | 5.73 |
| O=C(O)CN(CCCc1ccccc1)CC(=O)N[C@@H](Cc1c[nH]cn1)C(=O)NCc1ccccc1 | IDE | enzyme activity, inhibitor, fluorescence | 6.40 |
| O=C(O)[C@H](Cc1ccccc1)NC(=O)C1(c2ccccc2)CCN(S(=O)(=O)c2ccccc2)CC1 | gag-pol integrase | enzyme activity, inhibitor, TR-FRET | 3.72 |
| COc1cccc(F)c1Cn1cnc(-c2ccc(F)cc2)c1-c1ccncc1 | TGFBR1 | cell-free assay, TR-FRET | 5.91 |
| COC(=O)CN(CC(=O)N[C@@H](Cc1c[nH]cn1)C(=O)OC)Cc1ccccc1 | IDE | enzyme activity, inhibitor, fluorescence | < 4.00 |
| CC/C=C\C/C=C\C/C=C\C/C=C\C/C=C\CCCC(=O)O | POLE (Homo sapiens, UniProt Q07864) | enzyme activity, inhibitor | 4.46 |
| CC(C)(C)OC(=O)[C@H](Cc1c[nH]cn1)NC(=O)CN(CCCc1ccccc1)CC(=O)O | IDE | enzyme activity, inhibitor, fluorescence | 6.40 |
| Cc1ccc(/C=C2\C=C(CC(=O)O)c3cc(F)ccc32)cc1 | Ptgs2 | enzyme activity, inhibitor | ~4.59 |
| O=C(O)CN(CC(=O)N[C@@H](Cc1c[nH]cn1)C(=O)NCc1ccccc1)Cc1ccccc1 | IDE | enzyme activity, inhibitor, fluorescence | 5.85 |
| CCC[C@H](NC(=O)C1CN(C)C1)c1ncc(-c2cc3ccccc3nc2OC)[nH]1 | Histone deacetylase 3 (HDAC3, Homo sapiens, UniProt O15379) | enzyme activity, inhibitor, fluorescence | 6.80 |
| CNC(=O)c1cc2c(Oc3ccc(NC(=O)C4(C(=O)Nc5ccc(F)cc5)CC4)cc3)ccnc2cc1OC | Hepatocyte growth factor receptor (MET, Homo sapiens, UniProt P08581, D1228H) | enzyme activity, inhibitor, radiometric | 8.40 |
| COc1ccc(-c2n[nH]c(=S)o2)cc1 | P2RX7 | calcium signal, antagonist | 5.08 |
| COC(=O)[C@H](Cc1c[nH]cn1)NC(=O)CN(CC(=O)O)Cc1ccc(C(F)(F)F)cc1 | IDE | enzyme activity, inhibitor, fluorescence | 5.70 |
